Shown are actives, neighbours in structure and some others; about 2.9% of the full set was active somewhere.
ABHD4 inh: inhibitors of mouse ABHD4; inhibition, % at 8.92 µM; 0.54% of 370,000 active; Q8VD66; purified mABHD4, FP-Rh probe fluorescence polarization;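 active = inhibition exceeding the mean over every tested compound plus 3 SD, cut at about 30% in these data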;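 also: 0% = plate median of compound wells and 100% = S159A mutant with DMSO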
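assay system = mABHD4 protein | compound dosing = single nominal dose of 8.92 µM, 0.89% DMSO final | read-out basis = percent inhibition of probe binding, normalized to plate controls | schedule = Enzyme–compound pre-incubation 45 min, then probe 60 min, both 25 °C | detection = fluorescence polarization, excitation 525 nm, emission 598 nm, BODIPY TMR filters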
TCR-CD3 inh: human TCR-CD3 binding inhibition. TAMRA-labeled TCR probe fluorescence, biochemical. inhibition, % at 9.4 µM. 0.37% of 360,000 active; in the data active = inhibition above about 19%;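 also: recombinant mutant TCR 2C K166C tagged with TAMRA read by polarization; 0% = receptor in buffer alone and 100% = receptor with positive control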
ATG4B inhibitor: ATG4B (human) cysteine protease inhibition. Q9Y4P1. ATG4B cleavage of LC3-PLA2, NBD-HPC fluorescence, 1 h. inhibition, % at 8.33 µM. 0.51% of 340,000 active. AID 504462; in the data active = inhibition above about 40%
HTRA1 inh: inhibitors of human serine peptidase HTRA1. Q92743. recombinant HTRA1, FP-rhodamine activity-based probe, fluorescence polarization. inhibition, % at 5.96 µM. 0.5% of 340,000 active; in the data active = inhibition above about 36%;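 also: 0% = enzyme with DMSO and 100% = wells lacking enzyme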
PRMT1 inh: blocks human protein arginine methyltransferase 1; inhibition, % at 2.79 µM; recombinant PRMT1, activity-based probe fluorescence polarization; 1.3% of 370,000 active; Q99873;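 active = inhibition above about 21% made by adding two undisclosed values, limit read from the data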
Target sequence (Q99873 whole entry, looked up): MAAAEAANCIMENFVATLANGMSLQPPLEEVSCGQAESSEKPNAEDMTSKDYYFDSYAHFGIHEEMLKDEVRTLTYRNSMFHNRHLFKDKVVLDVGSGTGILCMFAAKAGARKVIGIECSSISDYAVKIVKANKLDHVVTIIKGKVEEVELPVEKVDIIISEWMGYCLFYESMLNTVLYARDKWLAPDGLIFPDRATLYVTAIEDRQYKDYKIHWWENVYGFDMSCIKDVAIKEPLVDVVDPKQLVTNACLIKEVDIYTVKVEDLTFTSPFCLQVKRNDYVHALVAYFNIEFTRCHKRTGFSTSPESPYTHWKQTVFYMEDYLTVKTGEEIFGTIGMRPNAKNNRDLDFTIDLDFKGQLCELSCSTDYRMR
SIAE inh: inhibitors of human sialic acid acetylesterase SIAE. Q9HAT2. 0.69% of 370,000 active. SIAE FP-Rh probe binding, fluorescence polarization. inhibition, % at 9.66 µM;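 active = inhibition above a cutoff: mean of compounds within the control limits plus 3 SD of those, cut at about 17% in these data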;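 also: 0% = plate median of compound wells and 100% = probe without SIAE protein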
SIAE confirm: human SIAE inhibition, confirmation; shares compounds with SIAE inh; SIAE FP-Rh activity-based probe, fluorescence polarization; inhibition, % at 9.66 µM; 13% of 2,300 active;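 active = mean inhibition of the replicates above the hit cutoff set in the primary screen, cut at about 17% in these data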;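 also: 0% = SIAE with DMSO and probe and 100% = probe without SIAE; inhibitors lower polarization as more probe stays unbound to SIAE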
Active calls of the source: *; / = no result given.

SMILES	ABHD4 inh	TCR-CD3 inh	ATG4B inhibitor	HTRA1 inh	PRMT1 inh	SIAE inh	SIAE confirm
COC(=O)c1cc(S(=O)(=O)N2CCCN(C(C)=O)CC2)cn1C	-2	/	/	/	-1	-1	/
CCC(=O)Nc1nnc(SCCOC)s1	2	-5	-9	5	1	58*	-4
CCC(=O)Nc1nc(-c2ccc3c(c2)OCCO3)cs1	-2	1	9	-3	-4	0	/
COc1ccccc1NC(=O)Nc1ccc(NC(=O)c2ccccc2O)cc1	-16	1	1	-12	-2	51*	26*
O=C(/C=C\c1ccco1)c1ccc(NC(=O)c2ccco2)cc1	-8	3	20	-37	19	-11	/
CCN(CC)c1ccc(C=NNC(=O)c2cc(-c3ccc(C)c(C)c3)n[nH]2)c(O)c1	11	/	/	/	0	-7	/
O=[N+]([O-])c1cccc(OC[C@@H](O)CN2CCC(C(O)(c3ccccc3)c3ccccc3)CC2)c1	8	/	/	/	-3	4	/
Cc1ccc(S(=O)(=O)N(C)C)cc1NC(=O)c1sccc1Cl	-2	0	7	-1	-2	17*	-2
CN(C)c1ccc(CNc2ccc3c(c2)ncn3C(C)(C)C)cc1	3	3	-6	11	-3	18*	3
O=[N+]([O-])c1ccc(NC2CCCC2)cc1	4	3	-10	-9	0	19*	1
CC(C)CN1CN2CCc3ccccc3C2CS1(=O)=O (configuration not stated)	5	/	/	/	-5	1	/
Cc1ccc(-n2ccnc(SCC(=O)NC3CCCC3)c2=O)cc1Cl	9	0	5	1	15	17*	-9
CCC1=NN(C(=O)c2ccccc2Br)C(O)(c2ccc(Br)cc2)C1 (configuration not stated)	0	7	-1	1	-5	3	/
CCOC(=O)Cc1nc(N2CCN(CCN)CC2)c2c(C)c(C(=O)OCC)sc2n1	1	/	/	/	-1	-5	/
N#Cc1c(/N=C/c2cccnc2)sc2c1CCCC2	6	7	3	/	0	22*	-1
COc1ccc(C(=O)O[C@@H]2CCC[C@@]3(C(=O)N(Cc4ccccc4)c4ccccc43)[C@H]2NC(=O)CCc2ccccc2)cc1OC	-13	/	/	/	-4	-11	/
COC(=O)c1sc(NC(=O)COc2ccccc2)nc1C	-2	-6	-4	-5	1	-4	/
COc1ccccc1NC(=S)N/N=C/c1ccc(O)cc1	2	-11	-19	-2	0	19*	-2
COc1cccc2c1nc(C)c1cc(C)oc12	12	3	-10	-3	1	3	/
CC(C)(C)c1ccc(C(=O)NNc2ccc(F)cc2F)cc1	-14	-1	-8	-1	1	22*	-4
CCN(CC)C(=O)CC[C@@H]1CC[C@]2(CCCN(Cc3nccs3)C2)O1	5	/	/	/	0	5	/
O=C(/C=C/c1ccc(Br)cc1)c1ccc(NC2=NCCCS2)cc1	-8	2	17	-42	5	40*	8
CC(C)NC(=O)Cn1c(SCC(=O)N2CCCc3ccccc32)nc2ccccc21	5	5	1	-3	1	18*	0
CN(C)N1C(N)=C(C#N)C(c2ccc(F)cc2)C2=C1CCCC2=O (configuration not stated)	2	-5	2	0	-1	19*	5

Screens from PubChem BioAssay.
